# Screening results from PubChem BioAssay.
# NadD block = NadD (S. aureus) enzyme inhibition; purified NadD enzyme, colorimetric absorbance read-out; inhibition, % at 20 µM; 0.78% of 360,000 active; in the data active = inhibition above about 26%
# SENP1 FRET inh = inhibitors of human SENP1 SUMO protease catalytic domain; recombinant SENP1 catalytic domain, CyPet-SUMO1-YPet FRET cleavage; inhibition, % at 10 µM; 0.21% of 360,000 active; AID 624204;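 active = inhibition at least 30% at 10 µM, raw YFP signal under a set limit, fluorescence ratio 0.5 to 1.5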;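 note: 0% = enzyme with DMSO and 100% = no enzyme wells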
#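 Compound: 10 µM single point, 0.5% DMSO; Test system: hSENP1 catalytic domain, recombinant; Timing: 50 min reaction at room temperature; Technique: FRET, CFP and YFP emission; Control set: no-enzyme wells low, DMSO-plus-enzyme wells high control.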
# ATG4B inh = blocks human ATG4B protease cleavage of LC3 substrate. Q9Y4P1. inhibition, % at 8.33 µM. 0.51% of 340,000 active. ATG4B cleavage of LC3-PLA2, NBD-HPC fluorescence, 1 h; in the data active = inhibition above about 40%
# NR3A LBD binder = modulates the human NR3A ligand-binding domain. NR3A LBD differential scanning fluorimetry, Tm shift; 0% = protein alone, 100% = glycine-bound protein. Tm shift relative to glycine control, % at 25 µM. 2.5% of 340,000 active;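 active = melting temperature shift of at least 10% of the positive control shift, at one fixed dose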
# UCH37 DUB inh = human UCH37 deubiquitinating enzyme inhibition. Q9Y5K5. purified proteasome/UCH37, Ub-AMC cleavage fluorescence. inhibition, % (test concentration not listed). 0.33% of 330,000 active;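 active = mean inhibition over replicate wells above about 20%, limit read from the data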;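 note: 0% = compound-free wells with enzyme and 100% = wells lacking proteasome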
# Target sequence (Q9Y5K5 whole entry, looked up): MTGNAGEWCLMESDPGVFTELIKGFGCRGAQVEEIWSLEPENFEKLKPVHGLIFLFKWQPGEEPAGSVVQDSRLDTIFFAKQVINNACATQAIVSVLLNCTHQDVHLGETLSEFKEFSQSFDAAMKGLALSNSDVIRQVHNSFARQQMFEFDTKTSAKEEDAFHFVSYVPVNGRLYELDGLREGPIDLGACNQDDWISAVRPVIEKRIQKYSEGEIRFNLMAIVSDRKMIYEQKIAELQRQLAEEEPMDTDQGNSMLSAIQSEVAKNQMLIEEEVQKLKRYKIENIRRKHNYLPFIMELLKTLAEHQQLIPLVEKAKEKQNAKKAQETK
#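 Signal – fluorescence, ex 355 nm, em 460 nm · System – Proteasome-bound UCH37 · Input – 0.15 nM proteasome as dispensed · Timing – 30 min preincubation with enzyme, 25 min cleavage at room temperature · Read-out basis – percent inhibition of cleavage signal versus uninhibited and no-proteasome wells · Medium – Tris-HCl pH 7.4 with ATP-MgCl2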
# NadD conf = NadD (S. aureus) inhibition, single concentration confirmation; inhibition, % at 20 µM; shares compounds with NadD block; 13% of 2,000 active; purified S. aureus NadD, colorimetric enzyme assay; in the data active = inhibition mostly above about 42%, no sharp cut-off; inactive = mostly below about 42%
# * marks the source's active call; other numbers are inactive results; i = inactive; / = no result shown. This is a sample that favours compounds with a hit; in the whole collection about 3.6% have one here.
SMILES,NadD block,SENP1 FRET inh,ATG4B inh,NR3A LBD binder,UCH37 DUB inh,NadD conf
CC(=NNC(=O)c1cc2ccccc2cc1O)c1cccs1,/,/,/,/,2.9,/
COc1ccc(-c2nn(-c3ccccc3)cc2/C=N/NC(=O)c2cccc(S(=O)(=O)Nc3ccccc3Cl)c2)cc1,41.8*,-0.4,15.4,21.5*,/,15.8
O=C(Cc1ccccc1)Nc1nc(=O)c2ccccc2s1,-1.7,0.8,5.5,-1.9,5.2,/
O=C1N[C@@H](Cc2ccccc2)C(=O)N2[C@H]1C[C@]1([C@]34C[C@H]5C(=O)N[C@@H](Cc6ccccc6)C(=O)N5[C@H]3N(S(=O)(=O)c3ccccc3)c3ccccc34)c3ccccc3N(S(=O)(=O)c3ccccc3)[C@H]21,38.4*,-4.0,-5.0,1.0,2.8,45.4
CC(=NNC(=O)CNC(=O)C1COc2ccccc2O1)c1ccc(Cl)cc1 (configuration not stated),/,/,/,/,5.5,/
COc1ccc(C2=NN(C(=O)CSc3nc(=O)n4cc(C)ccc4n3)C(c3ccc(C)cc3)C2)cc1 (configuration not stated),49.2*,-2.9,-19.8,1.2,-28.1,14.7
CCOc1ccccc1-c1cc(C(=O)N/N=C/c2ccc3c(c2)OCO3)c2ccccc2n1,35.2*,1.3,-11.2,-4.4,/,11.8
COc1cccc(=O)c2c(C)n(-c3cc(C)cc(C)c3)c(C)c12,35.3*,-7.2,5.6,-4.9,6.1,43.1
Cc1cc2nc(-c3cccc(Br)c3)c(Cc3ccsc3)n2c(C)c1Br,41.3*,10.7,/,/,/,18.7
O=c1[nH]c(C2CCN(S(=O)(=O)c3ccc4c(c3)OCCO4)CC2)nc2c1nnn2Cc1ccccc1F,34.1*,-0.3,-14.9,-8.1,/,26.7
CC1(NC(=O)C23CC4CC(CC(C4)C2)C3)CCS(=O)(=O)C1 (configuration not stated),1.5,0.3,-9.8,1.2,4.1,/
O=[N+]([O-])c1ccc(NN=Cc2ccccc2)nc1,-3.8,-32.7,-2.4,-3.9,-1.9,/
CCOC(=O)c1sc(N=CN(C)C)nc1C,/,/,/,/,8.8,/
c1ccc(-c2ccc(CN3C[C@@H]4C(c5ccccc5)C5(c6cccnc6)CC4(C5)[C@H]3c3ccccc3)cc2)cc1 (some centres not stated),52.3*,-5.8,-5.2,3.8,0.1,28.1
O=[N+]([O-])c1ccc(/C=N/Nc2nc(N3CCCCC3)nc(N3CCCCC3)n2)cc1,7.9,-10.7,-7.0,2.8,/,/
O=C(CCCn1c(=O)c2cccn2c2cccnc21)NCc1cccc(Br)c1,5.8,-5.3,-0.3,1.1,-14.8,/
C=CCn1c(O)c(C=Nc2ccccc2)sc1=S,1.1,-58.0,18.9,-4.0,4.6,/
COc1cc(/C=C/C(=O)c2ccc(NS(=O)(=O)c3ccc(C)cc3)cc2)cc(OC)c1O,32.0*,-15.8,-20.7,11.2*,-5.3,45.7
COc1ccc(C=NNC(=O)c2cccc(Br)c2)cc1CN1CCOCC1,/,/,/,/,6.0,/
Cc1ccc(F)c(C2C3C=CCC(c4cccc(-c5ccc(N(C)C)cc5)c4)C3C(=O)N2Cc2ccccc2)c1 (configuration not stated),43.1*,2.1,1.2,-1.0,1.7,18.2
O=C1CC(c2ccc(Cl)cc2)CC(=O)C1CS(=O)(=O)c1ccccc1 (configuration not stated),5.7,-12.4,3.0,-7.4,0.4,/
COc1ccccc1C=NNC(=O)c1ccccc1Cl,/,/,/,/,3.5,/
COc1ccc(NC(=O)CSc2nc3c(cc2C#N)CN(C)CC3)cc1,30.4*,-66.5,-1.4,-1.1,-10.6,-7.8
COCCCn1c(=O)c2ccccc2n(CC(=O)NCCC2=CCCCC2)c1=O,1.8,0.7,-2.9,-2.0,5.1,/
COc1ccc(C=NNC(=O)C(=O)Nc2ccccn2)cc1OC,/,/,/,/,2.9,/
Nc1nc(N)c(C=Nc2ccc(Br)cc2)c(Nc2ccc(Br)cc2)n1,35.6*,-2.9,-1.6,50.7*,/,-4.7
Cc1ccc(-c2csc(N3CCN(c4cc5c(cc4Cl)nc(-c4ccncc4)n5CCN4CCCCC4)CC3)n2)cc1,31.1*,-39.9,6.2,-8.5,/,20.1
COc1ccc(C(C)=NNc2nccnc2Cl)cc1,/,/,/,/,3.9,/
Cc1sc2nc(C3CC3)nc(N3CCN(S(=O)(=O)c4ccc(F)cc4)CC3)c2c1C,35.0*,-0.8,14.3,-2.5,5.7,6.3
Cc1csc(=NN=C2CCCCC2)n1Cc1ccco1,/,/,/,/,4.6,/
